Assay results taken from ChEMBL document CHEMBL1139222, “Discovering potassium channel blockers from synthetic compound database by using structure-based virtual screening in conjunction with electrophysiological assay” (J Med Chem, 2007).
Activity calls are given as the source filed them. No cut-off for these calls is given here.

What was measured:
Hippocampus [1] = experiment: Inhibition of fast transient potassium current in Sprague-Dawley rat hippocampal neurons at 100 uM by whole cell voltage clamp method; assay type: functional
Outline: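 In the primary screen, 100 µM compound was dissolved in external solution and delivered by rapid solution changer to dissociated CA1 pyramidal neurons from 5- to 9-day-old Sprague-Dawley rats. Whole-cell voltage clamp was run at 21-23 °C, with series resistance compensated 75-85% and online leak subtraction. Fast transient K+ current (IA) was measured as peak amplitude.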

Hippocampus [2] = experiment: Inhibition of delayed rectifier potassium current in Sprague-Dawley rat hippocampal neurons at 30 uM; assay type: functional, tissue-based
Outline: (§1)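 IK was recorded by whole-cell voltage clamp (21-23 °C, 3-4 MΩ KCl-based pipettes) in dissociated CA1 pyramidal neurons from 5- to 9-day-old Sprague-Dawley rats. Compound was applied intracellularly at the stated concentration. IK amplitude was measured at 300 ms latency, normalized and followed over time after application. Values are mean ± SEM, n = 5.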

[3] = Blockade of voltage-gated potassium channel assessed as inhibition of fast transient potassium current in Sprague-Dawley rat hippocampal neurons by whole cell voltage clamp method; assay type: tissue-based; conditions: Hippocampus
Outline: (§2)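 CA1 pyramidal neurons were acutely dissociated from 5- to 9-day-old Sprague-Dawley rats (500 µm minislices, protease XXIII 3 mg/mL, 32 °C, 8 min). Whole-cell voltage clamp was run at 21-23 °C with KCl 140 mM pipettes and leak subtraction. Compound was applied externally by rapid solution changer across a concentration range. IA was read as peak amplitude and IK at 300 ms latency. IC50 came from concentration-response curve fitting.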

Rattus norvegicus = species on record: Rattus norvegicus; experiment: Selectivity for inhibition of delayed rectifier potassium current over inhibition of fast transient potassium current at potassium channel in Sprague-Dawley rat hippocampal neurons; assay type: tissue-based; conditions: Hippocampus
[4] = Blockade of voltage-gated potassium channel assessed by inhibition of delayed rectifier potassium current in Sprague-Dawley rat hippocampal neurons by whole cell voltage clamp method; assay type: tissue-based; conditions: Hippocampus; outline: as §2
Hippocampus [5] = experiment: Inhibition of delayed rectifier potassium current in Sprague-Dawley rat hippocampal neurons at 300 uM; assay type: functional, tissue-based; outline: as §1
Hippocampus [6] = experiment: Inhibition of delayed rectifier potassium current in Sprague-Dawley rat hippocampal neurons at 10 uM; assay type: functional, tissue-based; outline: as §1
Hippocampus [7] = experiment: Inhibition of delayed rectifier potassium current in Sprague-Dawley rat hippocampal neurons at 100 uM; assay type: functional, tissue-based; outline: as §1
Hippocampus [8] = experiment: Inhibition of delayed rectifier potassium current in Sprague-Dawley rat hippocampal neurons at 1 mM; assay type: functional, tissue-based
Outline: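 CA1 pyramidal neurons acutely dissociated from 5- to 9-day-old Sprague-Dawley rats (protease XXIII 3 mg/mL, 32 °C, 8 min). Whole-cell voltage clamp at 21-23 °C, 3-4 MΩ electrodes with KCl pipet solution, 75-85% series-resistance compensation, online leak subtraction. Compound dissolved in external solution and delivered by rapid solution changer. IK amplitude read at 300 ms latency.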

SMILES | inhibition at 100 µM (Hippocampus [1]) [%] | Activity (Hippocampus [2]) | IC50 [3] [µM] | Ratio IC50 (Rattus norvegicus) | IC50 [4] [µM] | Activity (Hippocampus [5]) | Activity (Hippocampus [6]) | Activity (Hippocampus [7]) | Activity (Hippocampus [8])
NCCNS(=O)(=O)c1cccc2c(Cl)cccc12 | 27 | inactive | 124 | 6.9 | 18 |  |  |  | 
Cc1ccc(S(=O)(=O)NCCOCCOCCOCCNS(=O)(=O)c2ccc(C)cc2)cc1 | 63 |  | 28 | 13.3 | 2.1 | inactive | inactive |  | 
NC(COc1ccccc1)c1ccc2c(c1)OCCO2 (stereo not given) | 20 |  | 737 | 11 | 67 |  |  | inactive | 
COc1ccc2c(CCN)c[nH]c2c1 | 10 |  | 524 |  | 972 |  |  |  | inactive
Cc1nc(-c2cccnc2)nc(NCCN)c1Cl | 9 |  | 244 | 2.9 | 83 | inactive |  |  | 
O=S(=O)(CCN1CCN(Cc2ccccc2)CC1)c1ccc(Cl)cc1 | 11 |  | 980 | 16.3 | 60 |  |  | inactive | 
